Results pooled from the literature.
Target: Angiopoietin-1 receptor (TEK, Homo sapiens, UniProt Q02763)

CC1CCCN1c1nccc(-c2cnn3ncccc23)n1 (centres unmarked) — remaining binding (binding; 1 µM): 98%
C=CC(=O)N1CCC(C(=O)NCC(=O)N2CCN(c3nc(-c4cnc(N)nc4C(F)F)nc(N4CCOCC4)n3)CC2)CC1 — remaining binding (binding; competition with immobilised ligand; 1 µM): 97%
C[C@H]1CCN(c2nccc(-c3cnn4ncccc34)n2)C1 — remaining binding (binding; 1 µM): 82%
COc1cnc(Nc2cccc(S(N)(=O)=O)c2)nc1N1CCN(c2ccccc2)CC1 — remaining binding (binding; competition with immobilised ligand; 1 µM): 100%
O=C1CCc2cc(Nc3cc(OC4CCOCC4)c([N+](=O)[O-])cc3Cl)ccc2N1 — remaining binding (cell-free assay; competition with immobilised ligand; 1 µM): 76%
O=C(c1ccc(Nc2ncc(Cl)c(-c3cc4ccccc4s3)n2)cc1)N1CCC(N2CCCC2)CC1 — remaining binding (binding; competition with immobilised ligand; 1 µM): 19%
CN(c1nccc(-c2cnn3ncccc23)n1)C1CC1 — remaining binding (binding; 1 µM): 100%
Cc1nc(N2CC[C@@H](O)C2)ncc1-c1cc(C(F)(F)F)cc2[nH]ncc12 — remaining binding (cell-free assay; competition with immobilised ligand; 1 µM): 100%
O=C(NCCCN1CCOCC1)c1ccc(Nc2nccc(-c3cc4ccccc4s3)n2)cc1 — remaining binding (binding; competition with immobilised ligand; 1 µM): 58%
O=C(NCC1CCOCC1)c1n[nH]cc1NC(=O)c1c(F)cccc1F — remaining binding (binding; competition with immobilised ligand; 1 µM): 100%
O=C(NCCCC1CCCCC1)c1ccc(CNC(=O)c2cnn(-c3ccccc3)c2C(F)(F)F)cc1 — remaining binding (cell-free assay; competition with immobilised ligand; 0.1 µM): 100%
CN(C)c1nccc(-c2cnn3ncccc23)n1 — remaining binding (binding; 1 µM): 100%
COc1ncc2cc3ccccc3nc2c1C#N — remaining binding (cell-free assay; competition with immobilised ligand; 5 µM): 88%
CN(C)C(=O)Cn1cc(-c2nc(C3(c4ccc(-c5cnc(N)nc5)cc4)CC3)no2)cn1 — remaining binding (cell-free assay; competition with immobilised ligand; 1 µM): 88%
N[C@H]1CCN(c2nccc(-c3cnn4ncccc34)n2)C1 — remaining binding (binding; 1 µM): 84%
O=C(NCc1ncc(C(F)(F)F)cc1Cl)c1ccc2c(c1)C1(CCS(=O)(=O)CC1)[C@H](C1CC1)N2S(=O)(=O)c1ccc(F)cc1 — remaining binding (cell-free assay; competition with immobilised ligand; 1 µM): 100%
C[C@@H]1CN(c2ccc3ncc(-c4ccc5[nH]nc(C6CC6)c5c4)n3n2)C[C@H](C)O1 — remaining binding (binding; competition with immobilised ligand; 0.5 µM): 100%
